Screens from PubChem BioAssay.
EBI2 block – antagonists of human EBI2 receptor. P32249. EBI2 beta-arrestin recruitment, luminescence, 7a,25-OHC stimulated. inhibition, % at 5 µM. hit rate 0.81% among 360,000. AID 651636; in the data active = inhibition above about 38%;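 note: enzyme fragment complementation signal reports receptor beta-arrestin coupling in cells; 0% = agonist plus DMSO wells and 100% = wells without agonist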
CCR6 antagonist – CCR6 (human) receptor antagonism | P51684 | CHO-K1 CCR6 PathHunter beta-arrestin, luminescence, CCL20-stimulated | inhibition, % at 20 µM | hit rate 0.49% among 340,000 | AID 493098;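 active = compounds whose inhibition of the agonist-driven luminescence signal at 20 µM reaches about 50%, limit read from the data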;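 note: cells stimulated with CCL20 at 14 nM final; plate controls were DMSO with CCL20 for no effect and DMSO without agonist for full effect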
Target sequence (P51684 whole entry, looked up): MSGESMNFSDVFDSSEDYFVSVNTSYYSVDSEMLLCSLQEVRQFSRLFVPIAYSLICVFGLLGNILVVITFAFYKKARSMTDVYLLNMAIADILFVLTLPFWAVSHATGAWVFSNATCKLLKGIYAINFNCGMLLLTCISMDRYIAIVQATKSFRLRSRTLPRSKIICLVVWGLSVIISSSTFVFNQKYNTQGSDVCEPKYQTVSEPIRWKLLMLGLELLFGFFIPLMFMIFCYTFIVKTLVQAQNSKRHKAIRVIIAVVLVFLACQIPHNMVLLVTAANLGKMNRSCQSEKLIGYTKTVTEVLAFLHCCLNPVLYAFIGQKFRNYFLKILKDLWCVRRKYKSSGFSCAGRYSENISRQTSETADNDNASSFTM
APJ ag – APJ receptor agonism | P35414 | CHO-K1 APJ PathHunter beta-arrestin, luminescence; 0% DMSO wells, 100% apelin | activation, % at 20 µM | hit rate 0.11% among 330,000;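 active = activation more than six SD over the plate average, tested at 20 µM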;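 note: 0% = DMSO alone and 100% = apelin-13 at 10 nM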
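Test system – PathHunter CHO-K1 APJ (AGTRL-1) beta-arrestin reporter cells · Input – 1000 cells/well · Compound – single test compound dose, 20 µM final, 1% DMSO · Times – compound stimulation 90 min at 25 °C, detection 60 min · Technique – beta-gal luminescence · Read-out basis – APJ–arrestin association signal · Control set – negative DMSO alone, positive Apelin-13 at 10 nM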
APJ antag – APJ receptor antagonism; hit rate 0.32% among 330,000; inhibition, % at 20 µM; AID 2521; CHO-K1 APJ beta-arrestin complementation, luminescence;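 active = inhibition above about 40% at 20 µM, limit read from the data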;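 note: cells challenged with 10 nM apelin-13 agonist together with compound; plate controls were apelin-13 plus DMSO wells for no effect and DMSO wells lacking apelin-13 for full effect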
CXCR6 block – inhibitors of human CXCR6 receptor; inhibition, % at 20 µM; CHO-K1 PathHunter CXCR6 beta-arrestin, luminescence; O00574; AID 602244; hit rate 0.36% among 360,000; in the data active = inhibition above about 34%, passing the limit was not always enough;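 note: antagonist mode with CXCL16 agonist at 10 nM final; 0% = 10 nM CXCL16 with DMSO and 100% = unstimulated wells without agonist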
Target sequence (O00574 whole entry, looked up): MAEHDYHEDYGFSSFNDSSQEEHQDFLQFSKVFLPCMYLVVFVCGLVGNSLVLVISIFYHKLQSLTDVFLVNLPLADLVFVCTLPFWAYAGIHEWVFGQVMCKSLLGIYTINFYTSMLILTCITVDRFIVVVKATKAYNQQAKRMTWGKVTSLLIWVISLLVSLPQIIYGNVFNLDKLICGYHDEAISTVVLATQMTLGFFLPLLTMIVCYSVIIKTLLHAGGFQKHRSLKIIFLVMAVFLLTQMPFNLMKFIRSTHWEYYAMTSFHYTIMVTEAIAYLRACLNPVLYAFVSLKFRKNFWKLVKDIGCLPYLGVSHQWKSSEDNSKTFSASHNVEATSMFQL
EBI2 conf – EBI2 (human) antagonism, single concentration confirmation | shares compounds with EBI2 block | EBI2 beta-arrestin luminescence, 7a,25-OHC antagonism | inhibition, % at 5 µM | hit rate 29% among 2,400;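 active = inhibition of at least 50%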
EBI2 agonist – activates EBI2, counter-screen for EBI2 antagonists. shares compounds with EBI2 block. EBI2-expressing cells, agonist mode, luminescence, 60 min; 0% vehicle, 100% 7α,25-dihydroxycholesterol control. activation, % at 5 µM. 2,400 tested, under 10 active. AID 652000;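 active = activation of at least 50%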
bGal cs – inhibits E. coli beta-galactosidase, counter-screen for EBI2 antagonists. shares compounds with EBI2 block. purified beta-galactosidase, luminescent Galacton Star, 15 min. inhibition, % at 5 µM. hit rate 1% among 2,400. AID 652176;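 active = replicate-average signal at least 3 plate SD below neutral wells, shown as high inhibition, flagging enzyme-inhibiting false positives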;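 note: 0% = DMSO wells with enzyme and 100% = wells lacking enzyme; higher means stronger loss of beta-gal luminescence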
Active calls of the source: *; . = no result shown. Sampled rows, rich in hits. Any-hit rate of the full collection: about 1.5%.

SMILES	EBI2 block	CCR6 antagonist	APJ ag	APJ antag	CXCR6 block	EBI2 conf	EBI2 agonist	bGal cs
Cc1cccc(Cc2cnc(N3C(=N)SC(c4ccccc4)C3=O)s2)c1 (stereo unspecified)	-5.9	39.5	0.5	-4.0	15.4	.	.	.
CC(C)CC(NC(=O)C1CCCN1C(=O)OC(C)(C)C)C(=O)NCC(N)=O (stereo unspecified)	3.8	8.9	.	.	2.2	.	.	.
COc1ccccc1C1CCN(C(=O)c2ccc(Cl)cc2)CC1	87.6*	16.4	-0.3	5.9	7.4	69.5*	1.8	5.3
CCOC(=O)C1CCCN(C2=NC(=O)/C(=C/c3ccc(OC)cc3OC)S2)C1 (stereo unspecified)	10.0	12.3	-1.7	6.9	5.9	.	.	.
COC(=O)[C@]1(Cc2ccccc2)N[C@H](CN(C)C(=O)C2CCCCC2)[C@@H]2C(=O)N(C)C(=O)[C@@H]21	-7.4	1.7	-3.8	1.2	4.2	.	.	.
O=c1[nH]c(CN2CCN(S(=O)(=O)c3ccccc3C(F)(F)F)CC2)nc2sc3c(c12)CCCC3	58.5*	-0.2	-1.4	10.6	-3.7	31.1	-0.4	-11.3
O=C(NCc1ccccc1)c1cc(=O)nc2sc(-c3ccccc3)nn12	43.7*	12.8	.	.	0.3	26.3	-1.1	-8.7
CCOC(=O)C1(Cc2cccc(OC)c2)CCCN(Cc2cc(OC)c(O)c(OC)c2)C1 (stereo unspecified)	81.5*	-9.9	1.8	-31.5	-12.7	57.7*	-1.2	-4.5
CCOc1ccc(NC(=S)Nc2cc(-c3ccccc3)[nH]n2)cc1	41.9*	0.4	-3.3	9.6	-3.4	19.4	0.4	5.8
COc1ccc(C2=C3C(=O)OCC3Cc3ncn(Cc4ccccc4)c32)cc1 (stereo unspecified)	-9.2	8.0	1.7	19.6	1.4	.	.	.
CN(C)C(=O)c1cccc(-c2cnc3c(NC=O)cc(-c4ccccc4Cl)cn23)c1	61.8*	.	.	.	-1.0	28.9	0.4	4.6
Cc1c2ccccc2nc2ccccc12	-2.9	3.4	-5.3	13.9	-27.2	.	.	.
O=C(/C=C/c1cccc(Br)c1)N1CCN(c2cccc(C(F)(F)F)c2)CC1	16.8	22.2	-0.8	5.7	4.8	.	.	.
O=C(NC1CC(=O)N(c2ccccc2)C1)N1CCN(C(=O)c2ccco2)CC1 (stereo unspecified)	-12.2	5.7	2.8	-0.3	2.0	.	.	.
CN(C)S(=O)(=O)c1ccc(C(=O)NCC(=O)N/N=C/c2ccccc2Cl)cc1	71.9*	5.6	0.1	14.5	-14.5	30.3	0.4	8.6
C(=C\c1ccccc1)/CN1CCN(C(c2cc3ccccc3o2)c2nnnn2C2CCCC2)CC1 (stereo unspecified)	51.5*	.	.	.	-1.7	6.6	0.6	3.6
COc1ccc(NC(=O)Nc2ncn(Cc3cccc(C(F)(F)F)c3)n2)cc1OC	3.3	-7.2	5.5	3.3	-2.8	.	.	.
Cc1ccc2[nH]c(=O)c3cc(C(=O)NC(C)C)sc3c2c1	7.5	4.5	-1.6	11.1	3.4	.	.	.
CSc1ccc(C2=CC(=O)C[C@H](c3ccc4c(c3)OCO4)C2)cc1	41.4*	10.6	-3.7	0.0	2.3	27.9	-0.8	-3.8
Cc1ccc2nc3n(c(=O)c2c1)-c1cc2ccccc2cc1C(=O)NC3Cc1ccccc1 (stereo unspecified)	54.1*	.	.	.	8.5	34.3	-0.2	-13.6
Cc1cc(Cl)cc(C)c1OCC(=O)N1CCN(c2ncccn2)CC1	75.7*	2.8	-0.8	-1.2	4.8	42.2	-1.5	-15.7
CC(C)Oc1cc(F)ccc1-c1cc(C(=O)Nc2cccc(C(F)(F)F)c2)[nH]n1	42.5*	.	.	.	-18.5	38.4	1.0	11.2
COc1ccc(Cn2nnnc2C(c2ccccc2Cl)N2CCC(C(N)=O)CC2)cc1 (stereo unspecified)	6.8	9.2	-0.6	5.8	-2.7	.	.	.
CC(=O)OCCN(C)c1cc(SC(C)C)c2nonc2c1[N+](=O)[O-]	-7.9	24.9	3.8	-0.9	6.5	.	.	.
O=C1NC[C@H](CC2CCCCC2)N(CCc2cccc3ccccc23)C1=O	24.3	.	.	.	-6.0	.	.	.
SMILES	EBI2 block	CCR6 antagonist	APJ ag	APJ antag	CXCR6 block	EBI2 conf	EBI2 agonist	bGal cs
Cc1ccc(C2=Nn3c(COc4ccc(Cl)cc4)nnc3SC2CC(=O)O)cc1 (stereo unspecified)	-11.9	6.2	-2.1	13.3	-3.3	.	.	.
FC(F)(F)c1cccc(Cn2cnc(NC(=S)NCCc3ccccc3)n2)c1	54.3*	3.0	-3.1	-21.2	-4.4	41.9	-0.4	-16.7
Clc1ccc2[nH]cc(-c3nnnn3-c3ccc4ccccc4c3)c2c1	45.0*	7.6	7.3	-2.7	-8.5	30.3	1.9	5.3
COc1ccc(OCC(=O)N2CCN(c3cccc(Cl)c3)CC2)cc1	86.1*	8.3	1.9	0.5	3.7	71.1*	-0.6	-13.7
CC1(C(=O)NS(=O)(=O)c2ccc(Cl)s2)CCN1C(=O)CCc1ccccc1 (stereo unspecified)	-3.6	.	.	.	-1.7	.	.	.
COc1ccc(C(c2nnnn2-c2ccc(OC)cc2)N2CCN(C/C=C/c3ccccc3)CC2)cc1 (stereo unspecified)	63.0*	.	.	.	7.6	30.5	-1.0	-4.9
Cc1ccc(CNC(=O)c2ccc(COc3ccccc3)cc2)cc1	52.5*	14.8	0.7	5.5	0.6	56.0*	-1.0	-19.3
CC(=O)c1sc(NC(=O)CSCc2c(C)noc2C)nc1-c1ccccc1	-22.1	17.4	-3.7	3.4	-0.1	.	.	.
O=C(/C=C/c1ccc(F)cc1)NNC(=O)CCN1CCN(Cc2ccccc2)CC1	42.0*	-1.2	-3.4	22.7	2.7	4.8	0.4	4.6
O=C1N[C@@H](Cc2ccccc2)COC(=O)[C@H](Cc2ccc(F)cc2)CC/C=C/C[C@@H]1CC(=O)N(CCO)Cc1ccccc1	40.8	22.9	-3.9	18.2	38.2	.	.	.
COc1cc(/C=N/Nc2ccc(Cl)c(C(=O)O)c2)ccc1OC(=O)c1ccccc1F	1.4	6.3	-0.3	8.0	-11.9	.	.	.
O=C(CN1C(=O)NC2(CCCCC2)C1=O)N1CCOCC1	-12.4	1.0	-1.6	-20.4	2.3	.	.	.
CC(NC(=O)/C=C/c1ccc(Br)cc1)c1ccc(Cl)cc1 (stereo unspecified)	53.7*	12.1	1.4	-14.5	-5.8	31.2	-0.3	-8.1
O=C(c1cc2ccccc2o1)N1CCN(c2ccccn2)CC1	50.7*	9.9	3.4	-10.9	-2.7	35.0	-1.3	-14.6
COc1cc2nc(CN3CCN(S(=O)(=O)c4ccccc4[N+](=O)[O-])CC3)[nH]c(=O)c2cc1OC	45.2*	.	.	.	1.0	31.3	1.2	4.2
COc1ccccc1N1CCN(C(=O)/C=C/c2cccs2)CC1	47.6*	-9.9	-4.0	-0.2	-8.2	41.4	1.9	1.4
COc1cc(NC(=O)c2cc([N+](=O)[O-])ccc2NC(=O)CN2CCN(c3ccccn3)CC2)cc(OC)c1	-12.5	-3.6	1.4	-11.1	1.7	.	.	.
